Experimental data gathered from unrelated publications.
Compare with care: the assays were run in different laboratories.
Target: Activin receptor type-1B (ACVR1B, Homo sapiens, UniProt P36896)
One construct used (P36896 1-505): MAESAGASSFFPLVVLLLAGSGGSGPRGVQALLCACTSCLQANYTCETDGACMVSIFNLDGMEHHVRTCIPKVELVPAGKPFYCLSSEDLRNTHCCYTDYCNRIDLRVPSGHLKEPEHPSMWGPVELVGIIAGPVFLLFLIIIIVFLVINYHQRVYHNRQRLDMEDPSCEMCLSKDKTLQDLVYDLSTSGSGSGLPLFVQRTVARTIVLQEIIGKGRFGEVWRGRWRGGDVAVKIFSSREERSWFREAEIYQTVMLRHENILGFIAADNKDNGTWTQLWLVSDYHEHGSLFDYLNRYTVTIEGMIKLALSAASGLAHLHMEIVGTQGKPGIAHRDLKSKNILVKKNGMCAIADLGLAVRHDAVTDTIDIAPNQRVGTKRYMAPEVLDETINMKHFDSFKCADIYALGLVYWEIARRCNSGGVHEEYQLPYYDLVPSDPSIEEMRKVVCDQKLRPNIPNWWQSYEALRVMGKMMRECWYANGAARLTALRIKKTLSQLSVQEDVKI

SMILES	observed	technique	tested at	remaining binding
O=C(NCc1ncc(C(F)(F)F)cc1Cl)c1ccc2c(c1)C1(CCS(=O)(=O)CC1)[C@H](C1CC1)N2S(=O)(=O)c1ccc(F)cc1	cell-free assay	competition with immobilised ligand	1 µM	94%
CN(C)c1nccc(-c2cnn3ncccc23)n1	binding		1 µM	96%
Cc1nc(N2CC[C@@H](O)C2)ncc1-c1cc(C(F)(F)F)cc2[nH]ncc12	cell-free assay	competition with immobilised ligand	1 µM	100%
COc1ncc2cc3ccccc3nc2c1C#N	cell-free assay	competition with immobilised ligand	5 µM	88%
COc1cnc(Nc2cccc(S(N)(=O)=O)c2)nc1N1CCN(c2ccccc2)CC1	binding	competition with immobilised ligand	1 µM	98%
CCN1CCN(Cc2ccc(C(=O)Nc3ccc(C)c(Oc4ccc5c(c4)CC(=O)N5)c3)cc2C(F)(F)F)CC1	binding	competition with immobilised ligand	1 µM	100%
CNC(=O)c1ccc(Nc2ncc(C(F)(F)F)c(NCc3nccnc3N(C)S(C)(=O)=O)n2)cc1	cell-free assay	competition with immobilised ligand	0.1 µM	69%
O=C(c1ccc(Nc2ncc(Cl)c(-c3cc4ccccc4s3)n2)cc1)N1CCC(N2CCCC2)CC1	binding	competition with immobilised ligand	1 µM	48%
F[C@@H]1CCN(c2nccc(-c3cnn4ncccc34)n2)C1	binding		1 µM	100%
COc1cnc(Nc2cccc(S(N)(=O)=O)c2)nc1N1CCN(c2ccccc2)C(=O)C1	binding	competition with immobilised ligand	1 µM	100%
N[C@@H]1CCN(c2nccc(-c3cnn4ncccc34)n2)C1	binding		1 µM	100%
CC(C)CC(=O)N1CCc2nc(-c3ccc(Br)cc3)nc(N(C)Cc3ccccc3)c2C1	cell-free assay	competition with immobilised ligand	0.1 µM	89%
CC(C)(C)c1ccc(-c2nc(CBr)nn2-c2cccc(O)c2)cc1	cell-free assay	competition with immobilised ligand	10 µM	100%
CCC(=O)N[C@@H]1CC[C@H](C(=O)N(C)c2ccc(-c3nc4ccccc4o3)cc2)C1	cell-free assay	competition with immobilised ligand	1 µM	100%
C[C@H]1CCN(c2nccc(-c3cnn4ncccc34)n2)C1	binding		1 µM	71%
O=C(NS(=O)(=O)c1ccc(NCC2CCOCC2)c([N+](=O)[O-])c1)c1ccc(N2CCN(Cc3ccc(C(F)(F)F)cc3-c3ccc(Cl)cc3)CC2)cc1Oc1cnc2[nH]ccc2c1	cell-free assay	competition with immobilised ligand	1 µM	59%
Cc1cnn2ncc(-c3ccnc(N(C)C)n3)c2c1	binding		1 µM	100%
C[C@@H]1CN(c2ccc3ncc(-c4ccc5[nH]nc(C6CC6)c5c4)n3n2)C[C@H](C)O1	binding	competition with immobilised ligand	50 nM	100%
COc1ccnn2ncc(-c3ccnc(N(C)C)n3)c12	binding		1 µM	85%
Cc1cnc(Nc2ccc(C(=O)N3CCC(N4CCCC4)CC3)cc2)nc1-c1cc2ccccc2s1	binding	competition with immobilised ligand	1 µM	33%
CN(CCCC(F)(F)F)c1nccc(-c2cnn3ncccc23)n1	binding		1 µM	96%
Cc1nc(C2CCN(C(=O)c3ccc(OC(F)(F)F)cc3N)CC2)c2ncc(N3CCN(C)CC3)cc2n1	cell-free assay	competition with immobilised ligand	1 µM	86%
O=C(NCCCN1CCOCC1)c1ccc(Nc2ncc(Cl)c(-c3ccc(Cl)s3)n2)cc1	binding	competition with immobilised ligand	1 µM	59%
CN(C)c1ncnc(-c2ccc3nc(Nc4cc(CN5CCN(C(=O)CC(F)(F)F)CC5)ccn4)[nH]c3c2)c1Cl	cell-free assay	competition with immobilised ligand	1 µM	91%
O=C(NCC1CCOCC1)c1n[nH]cc1NC(=O)c1c(F)cccc1F	binding	competition with immobilised ligand	1 µM	100%
